Measured values: ChEMBL document CHEMBL4732200, “Synthesis and antiviral activity of a series of novel quinoline derivatives as anti-RSV or anti-IAV agents” (Eur J Med Chem, 2021)
Calls of active or inactive are those of the source. The calls are words filed in the database; no cut-off is given here.

Experiments:
[1] = tested on: Respiratory syncytial virus; assay: Potency index, ratio of ribavirin IC50 to test compound IC50 for antiviral activity against RSV Long expressing mGFP infected in HEp-2 cells; format: functional
[2] = tested on: Respiratory syncytial virus; assay: Antiviral activity against RSV Long expressing mGFP infected in HEp-2 cells assessed as reduction in viral replication after 48 hrs by MTS assay; format: functional, organism-based; conditions: human respiratory syncytial virus, HEp-2, 48 h
Summary of the method: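 HEp-2 cells plated in 96-well plates; after 24 h, virus alone or virus plus compound added; 48 h incubation. MTS (2 mg/ml) added for 3 h at 37 °C, 5% CO2; absorbance read at 490 nm. Controls were mock-treated cells (uninfected, or infected without compound), with cell activity set as 100%.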

[3] = Cytotoxicity against human HEp-2 cells assessed as reduction in cell viability after 48 hrs by MTS assay; format: cell-based
[4] = Selectivity index, ratio of CC50 for cytotoxicity against human HEp-2 cells to IC50 for antiviral activity against RSV Long expressing mGFP infected in HEp-2 cells; format: toxicity, cell-based; conditions: read-out: Ratio CC50/IC50
Influenza A virus [5] = assay: Antiviral activity against Influenza A virus A/WSN/33(H1N1) infected in human HEK-293T cells assessed as inhibition of viral replication at 10 uM after 48 hrs by CCK-8 assay relative to control; format: functional, A/WSN/1933(H1N1); set-up: scale not given: the % may be the effect or the level left
Influenza A virus [6] = assay: Antiviral activity against Influenza A virus A/WSN/33(H1N1) infected in human HEK-293T cells assessed as inhibition of viral replication after 48 hrs by CCK-8 assay; format: functional, organism-based; conditions: A/WSN/1933(H1N1)
HEK-293T = assay: Cytotoxicity against human HEK-293T cells assessed as reduction in cell viability after 48 hrs by CCK-8 assay; format: cell-based
Summary of the method: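 Cytotoxicity in 293T cells in 96-well plates incubated with compounds at six concentrations (top 200) for 48 h. CCK-8 solution added and OD read at 450 nm. DMSO-only cells served as control.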

[7] = Selectivity index, ratio of CC50 for cytotoxicity against human HEK-293T cells to IC50 for antiviral activity against Influenza A virus A/WSN/33(H1N1) […] cells; format: toxicity, cell-based; conditions: read-out: Ratio CC50/IC50
Influenza A virus [8] = assay: Antiviral activity against Influenza A virus A/WSN/33(H1N1) infected in human A549 cells assessed as inhibition of viral replication at 10 uM after 2 to 6 hrs; format: functional, organism-based; conditions: A/WSN/1933(H1N1), time 2-6 hrs
[9] = (§1) Inhibition of Influenza A virus A/WSN/33(H1N1) RNA polymerase expressed in HEK-293T cells after 24 hrs by dual luciferase reporter gene assay; format: cell-based, HEK293T
Summary of the method: (§2)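 HEK293T cells transfected with pCAGGS plasmids for PB2, PB1, PA and NP, plus a pol-driven firefly luciferase reporter and SV40-Renilla, with or without compound at the indicated concentrations. vRNA transcription read as firefly and Renilla luciferase at 24 h post-transfection.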

HEK293T = assay: as §1; format: cell-based; summary of the method: as §2
Influenza A virus [10] = assay: Potency index, ratio of ribavirin IC50 to test compound IC50 for antiviral activity against Influenza A virus A/WSN/33(H1N1) infected in human HEK-293T cells; format: functional, A/WSN/1933(H1N1)

| SMILES | Ratio IC50 [1] | IC50 [2] [µM] | CC50 at 48 h [3] [µM] | selectivity ratio [4] | Activity (Influenza A virus [5]) [%] | IC50 (Influenza A virus [6]) [µM] | IC50 (HEK-293T) [µM] | selectivity ratio [7] | Activity (Influenza A virus [8]) | IC50 [9] [µM] | inhibition (HEK293T) | Ratio IC50 (Influenza A virus [10]) |
| --- | --- | --- | --- | --- | --- | --- | --- | --- | --- | --- | --- | --- |
| O=C(COc1cccc2ccc(N3CCCC3)nc12)NCc1ccc(F)cc1 | 2.5 | 4.41 | 2130 | 483 |  |  |  |  |  |  |  |  |
| c1cc(OCCCCN2CCOCC2)c2nc(N3CCCC3)ccc2c1 |  | 11.6 | 691 | 59.6 |  |  |  |  |  |  |  |  |
| CC(C)(C)OC(=O)N[C@H]1CCN(c2ccc3cccc(OCC(=O)NCc4ccccc4)c3n2)C1 | 2.5 | 4.57 | 43.8 | 9.59 | >70 | 5.11 | 58 | 11.3 |  |  |  |  |
| c1cc(OCCCN2CCOCC2)c2nc(N3CCCC3)ccc2c1 |  | 14.1 | 552 | 39.2 |  | 50.7 | > 100 | > 1.97 |  |  |  |  |
| O=C(COc1cccc2ccc(N3CCCC3)nc12)NCc1ccco1 |  | 22.9 | 249 | 10.9 |  |  |  |  |  |  |  |  |
| O=C(COc1cccc2ccc(N3CCCC3)nc12)NCc1ccc(C(F)(F)F)cc1 |  | 27.8 | 327 | 11.8 |  | 36.1 | > 100 | > 2.77 |  |  |  |  |
| O=C(COc1cccc2ccc(N3CCCC3)nc12)NC12CC3CC(CC(C3)C1)C2 |  |  |  |  |  | 11.5 | > 100 | > 8.73 |  |  |  |  |
| COc1cccc(CNC(=O)COc2cccc3ccc(N4CCCC4)nc23)c1 | 2.5 | 6.93 | 74.3 | 10.7 |  |  |  |  |  |  |  |  |
| COc1ccc(CNC(=O)COc2cccc3ccc(N4CCCC4)nc23)cc1 | 2.5 | 3.7 | 2490 | 673 |  |  |  |  |  |  |  |  |
| O=C(COc1cccc2ccc(N3CCCC3)nc12)Nc1ccccc1 |  | 16.5 | 304 | 18.4 |  |  |  |  |  |  |  |  |
| O=C(COc1cccc2ccc(N3CCCC3)nc12)NCc1ccc(Br)cc1 |  |  |  |  |  | 42.3 | > 100 | > 2.36 |  |  |  |  |
| CCOc1ccccc1NC(=O)COc1cccc2ccc(N3CCCC3)nc12 |  | 33.2 | 1040 | 31.5 |  |  |  |  |  |  |  |  |
| O=C(COc1cccc2ccc(Cl)nc12)NCc1ccccc1 |  | 20.7 | 528 | 25.6 |  |  |  |  |  |  |  |  |
| O=C(COc1cccc2ccc(N3CCCCC3)nc12)NCc1ccccc1 |  | 26.1 | 1740 | 66.7 |  |  |  |  |  |  |  |  |
| CN(C)c1ccc2cccc(OCC(=O)NCc3ccccc3)c2n1 | 2.5 | 3.1 | 168 | 54.1 |  | 14.2 | > 100 | > 7.02 |  |  |  |  |
| c1cc(OCCCCCN2CCOCC2)c2nc(N3CCCC3)ccc2c1 |  | 31.3 | 173 | 5.52 |  | 32.4 | > 100 | > 3.08 |  |  |  |  |

| SMILES | Ratio IC50 [1] | IC50 [2] [µM] | CC50 at 48 h [3] [µM] | selectivity ratio [4] | Activity (Influenza A virus [5]) [%] | IC50 (Influenza A virus [6]) [µM] | IC50 (HEK-293T) [µM] | selectivity ratio [7] | Activity (Influenza A virus [8]) | IC50 [9] [µM] | inhibition (HEK293T) | Ratio IC50 (Influenza A virus [10]) |
| --- | --- | --- | --- | --- | --- | --- | --- | --- | --- | --- | --- | --- |
| CNc1ccc2cccc(OCC(=O)NCc3ccccc3)c2n1 |  | 10.3 | 94.8 | 9.2 |  |  |  |  |  |  |  |  |
| CC(C)(C)OC(=O)N[C@@H]1CCN(c2ccc3cccc(OCC(=O)NCc4ccccc4)c3n2)C1 |  | 35.3 | 58.6 | 1.66 | >70 | 4.99 | 49.9 | 9.99 |  |  |  |  |
| O=C(COc1cccc2ccc(N3CCCC3)nc12)NCc1cccc(Cl)c1 |  | 30.2 | 73 | 2.41 |  |  |  |  |  |  |  |  |
| CCOc1ccccc1CNC(=O)COc1cccc2ccc(N3CCCC3)nc12 |  | 45.7 | 113 | 2.48 |  | 7.46 | > 100 | > 13.4 |  |  |  |  |
| O=C(COc1cccc2ccc(N3CCOCC3)nc12)NCc1ccccc1 |  | 36.1 | 46.2 | 1.28 |  |  |  |  |  |  |  |  |
| NC(=O)c1ncn([C@@H]2O[C@H](CO)[C@@H](O)[C@H]2O)n1 [RIBAVIRIN] |  | 17.3 | 3040 | 175 |  |  | > 100 | > 6.51 |  |  |  |  |
| O=C(COc1cccc2ccc(N3CCCC3)nc12)NCc1ccccc1Br |  | 182 | 312 | 1.71 |  |  |  |  |  |  |  |  |
| O=C(COc1cccc2ccc(N3CCCC3)nc12)NCc1ccc(Cl)cc1 |  | 39.2 | 245 | 6.26 |  |  |  |  |  |  |  |  |
| CC(C)(C)OC(=O)N1CCN(c2ccc3cccc(OCC(=O)NCc4ccccc4)c3n2)CC1 |  | 16.9 | 1370 | 80.9 | >70 | 1.87 | > 100 | > 53.5 | Active | 1.93 | Dose-dependent effect | 8.2 |
| CS(=O)(=O)c1ccc(CNC(=O)COc2cccc3ccc(N4CCCC4)nc23)cc1 |  | 221 | 1360 | 6.14 |  |  |  |  |  |  |  |  |
| CN1CCN(c2ccc3cccc(OCC(=O)NCc4ccccc4)c3n2)CC1 |  | 19.3 | 264 | 13.7 |  | 9.87 | > 100 | > 10.1 |  |  |  |  |
| O=C(COc1cccc2ccc(N3CCCC3)nc12)NCc1cccc(F)c1 |  | 2920 | 444 | 0.15 |  |  |  |  |  |  |  |  |
| O=C(COc1cccc2ccc(N3CCCC3)nc12)NCc1ccccc1 |  | 55.8 | 540 | 9.68 |  | 13.3 | > 100 | > 7.5 |  |  |  |  |
| O=C(COc1cccc2ccc(N3CCCC3)nc12)NCC1CC1 |  | 29 | 580 | 20 |  |  |  |  |  |  |  |  |
| CCOC(=O)COc1cccc2ccc(N3CCCC3)nc12 |  | 16.4 | 826 | 50.3 |  |  |  |  |  |  |  |  |
